Experimental data published in ChEMBL document CHEMBL1146349, “Endomorphin-1 analogs with enhanced metabolic stability and systemic analgesic activity: design, synthesis, and pharmacological characterization” (Bioorg Med Chem, 2007).
Activity calls are given as the source filed them.

What was measured:
[1] = Distribution coefficient, log D in octanol and […] at pH 7.4; format: physicochemical
In short: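 Shake-flask: 50 µg peptide in pre-equilibrated 0.05 M Hepes/0.1 M NaCl pH 7.4 with octanol, vortexed 2 min, centrifuged; both phases quantified by RP-HPLC; D = octanol/buffer ratio; triplicate.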

[2] = Protein binding to BSA; format: ADME, Bos taurus; details: cattle, isolated protein
In short: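 Peptides in mammalian Ringer's solution with 10 g/L BSA and 3.9% dextran, pH 7.4, 37 °C; ultrafiltration (30 kDa cut-off, 2000g, 10 min); total and free peptide by RP-HPLC; % bound = (T−F)/T×100; triplicate.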

[3] = target: Mu-type opioid receptor (Cavia porcellus, UniProt P97266); assay: Agonist activity at mu opioid receptor in guinea pig ileum assessed as inhibition of electrically-induced twitches; format: functional, tissue-based
In short: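 GPI: twitches evoked at 0.1 Hz, 50 V, 0.5-ms pulse width; isometric recording; dose–response curves with IC50 derived graphically; arithmetic mean of five to eight measurements.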

[4] = target: Mu-type opioid receptor (Rattus norvegicus, UniProt P33535); assay: Binding affinity to mu opioid receptor in rat brain synaptosome membrane by radioligand binding assay; format: cell membranes
In short: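 Competition vs [3H]Tyr-D-Ala-Gly-MePhe-Gly-ol (DAMGO-type mu ligand) 0.5 nM, 1 h, on rat brain synaptosomal membranes (300–500 µg/mL protein) in 50 mM Tris–HCl pH 7.4; nonspecific binding with 10 µM naloxone; duplicates, repeated at least three times.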

[5] = target: Delta-type opioid receptor (Rattus norvegicus, UniProt P33533); assay: Binding affinity to delta opioid receptor in rat brain synaptosome membrane by radioligand binding assay; format: cell membranes
In short: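 Displacement of [3H]Tyr-c[D-Pen-Gly-Phe-D-Pen]-OH 1 nM, 3 h incubation, rat brain synaptosomal membranes (300–500 µg/mL protein), 50 mM Tris–HCl pH 7.4; 10 µM naloxone defines nonspecific binding; duplicate assays, at least three repeats.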

[6] = Half life in mouse brain; format: ADME, tissue-based
In short: (§1)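 Peptides at 500 µM final in 15% mouse brain homogenate (washed) or 100% mouse serum, 2.3 mg/mL protein, 50 mM Tris pH 7.4, 37 °C; sampled 0–300 min in triplicate; stopped with acetonitrile, acidified, centrifuged, remaining peptide by RP-HPLC.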

[7] = Half life in mouse serum; format: ADME, cell-free; in short: as §1
[8] = target: Delta-type opioid receptor (Mus musculus, UniProt P32300); assay: Agonist activity at delta opioid receptor in mouse vas deferens assessed as inhibition of electrically-induced twitches; format: functional, tissue-based
In short: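 MVD: paired rectangular pulses (1-ms width, 100-ms apart, 9 V/cm, supramaximal) every 10 s; isometric twitch recording; dose–response curves, IC50 read graphically; mean of five to eight measurements.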

[9] = tested on: Mus musculus; assay: Antinociceptive activity in mouse at 30 mg/kg, sc by tail flick test; format: functional, organism-based; parameters: dose 30 mg/kg
In short: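 Mice given 30 mg/kg sc (100 µL); 50 °C warm-water tail-flick, baseline responders under 5 s kept, 10 s cut-off; latencies at 5–60 min post-dose; %MPE = 100·(TL−CL)/(10−CL); saline control; six to eight mice per group, mean with SEM.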

Delta-type opioid receptor (Mus musculus, UniProt P32300), sequence (P32300 whole entry): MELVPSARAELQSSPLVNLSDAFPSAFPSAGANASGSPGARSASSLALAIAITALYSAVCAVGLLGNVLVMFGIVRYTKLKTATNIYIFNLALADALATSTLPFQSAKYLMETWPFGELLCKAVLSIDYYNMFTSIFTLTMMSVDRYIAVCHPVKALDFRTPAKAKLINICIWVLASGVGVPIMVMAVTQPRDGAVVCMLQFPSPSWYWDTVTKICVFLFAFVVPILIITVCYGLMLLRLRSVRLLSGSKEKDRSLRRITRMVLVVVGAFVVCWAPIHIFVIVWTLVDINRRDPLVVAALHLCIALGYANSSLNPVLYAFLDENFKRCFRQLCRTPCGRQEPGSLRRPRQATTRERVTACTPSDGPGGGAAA
Mu-type opioid receptor (Rattus norvegicus, UniProt P33535), sequence (P33535 whole entry): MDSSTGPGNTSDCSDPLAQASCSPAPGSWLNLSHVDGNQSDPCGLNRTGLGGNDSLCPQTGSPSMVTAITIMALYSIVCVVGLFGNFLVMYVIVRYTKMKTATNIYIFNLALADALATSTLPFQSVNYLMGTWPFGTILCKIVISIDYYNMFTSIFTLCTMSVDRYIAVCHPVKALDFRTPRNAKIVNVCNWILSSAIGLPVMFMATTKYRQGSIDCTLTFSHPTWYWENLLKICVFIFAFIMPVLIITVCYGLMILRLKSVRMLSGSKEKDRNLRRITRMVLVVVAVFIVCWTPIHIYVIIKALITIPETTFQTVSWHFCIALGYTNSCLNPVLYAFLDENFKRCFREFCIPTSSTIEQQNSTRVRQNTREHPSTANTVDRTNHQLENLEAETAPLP
Mu-type opioid receptor (Cavia porcellus, UniProt P97266), sequence (P97266 whole entry): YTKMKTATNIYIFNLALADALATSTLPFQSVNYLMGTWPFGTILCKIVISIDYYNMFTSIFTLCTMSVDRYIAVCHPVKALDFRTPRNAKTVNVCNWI
Delta-type opioid receptor (Rattus norvegicus, UniProt P33533), sequence (P33533 whole entry): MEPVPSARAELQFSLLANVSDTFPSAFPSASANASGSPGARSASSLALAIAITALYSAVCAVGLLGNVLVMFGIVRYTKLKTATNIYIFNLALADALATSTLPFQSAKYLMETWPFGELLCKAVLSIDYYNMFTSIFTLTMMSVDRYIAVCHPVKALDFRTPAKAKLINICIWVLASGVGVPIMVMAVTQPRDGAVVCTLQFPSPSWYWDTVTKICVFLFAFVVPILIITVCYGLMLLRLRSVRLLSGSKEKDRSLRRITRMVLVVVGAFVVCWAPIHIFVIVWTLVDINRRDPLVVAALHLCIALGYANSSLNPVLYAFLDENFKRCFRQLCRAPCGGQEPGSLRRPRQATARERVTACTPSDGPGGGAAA

Structure (SMILES)	logD [1]	Activity [2]	IC50 [3]	Ki [4]	Ki [5]	half-life [6]	half-life [7]	IC50 [8]	Activity [9]
COc1ccc(C[C@H](N=C(N)N)C(=O)N2CCC[C@H]2C(=O)N[C@@H](Cc2c[nH]c3ccccc23)C(=O)N[C@@H](Cc2ccccc2)C(N)=O)cc1	0.21	40.58%	988 nM	792 nM	4790 nM	4.3 h	0.522 h	1340 nM	–
COc1ccc(C[C@H](N=C(N)N)C(=O)N2CCC[C@@H]2C(=O)NCC(=O)N[C@@H](Cc2c[nH]c3ccccc23)C(=O)N[C@@H](Cc2ccccc2)C(N)=O)cc1	0.78	45.15%	> 1000 nM	1060 nM	> 10000 nM	7.45 h	2.75 h	> 10000 nM	–
COc1ccc(C[C@H](NC(=N)N)C(=O)N2CCC[C@@H]2C(=O)NCC(=O)N[C@@H](Cc2c[nH]c3ccccc23)C(=O)N[C@@H](Cc2ccc(Cl)cc2)C(N)=O)cc1	1.64	62.52%	> 1000 nM	919 nM	1480 nM	6.82 h	3.6 h	> 10000 nM	Active
COc1ccc(C[C@H](N=C(N)N)C(=O)N2CCC[C@H]2C(=O)N[C@@H](Cc2c[nH]c3ccccc23)C(=O)N[C@@H](Cc2ccc(Cl)cc2)C(N)=O)cc1	1.33	65.57%	845 nM	538 nM	1370 nM	3.17 h	0.803 h	1290 nM	–
